Screening results as filed in PubChem.
CXCR6 inh: inhibitors of human CXCR6 receptor. O00574. CHO-K1 PathHunter CXCR6 beta-arrestin, luminescence. inhibition, % at 20 µM. 0.36% of 360,000 active. AID 602244; in the data active = inhibition above about 34%, passing the limit was not always enough;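 also: antagonist mode with CXCL16 agonist at 10 nM final; 0% = 10 nM CXCL16 with DMSO and 100% = unstimulated wells without agonist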
EBI2 block: EBI2 (human) antagonism; EBI2 beta-arrestin recruitment, luminescence, 7a,25-OHC stimulated; inhibition, % at 5 µM; P32249; AID 651636; 0.81% of 360,000 active; in the data active = inhibition above about 38%;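 also: enzyme fragment complementation signal reports receptor beta-arrestin coupling in cells; 0% = agonist plus DMSO wells and 100% = wells without agonist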
CCR6 antag: antagonists of human CCR6 receptor. 0.49% of 340,000 active. CHO-K1 CCR6 PathHunter beta-arrestin, luminescence, CCL20-stimulated. inhibition, % at 20 µM. P51684;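 active = compounds whose inhibition of the agonist-driven luminescence signal at 20 µM reaches about 50%, limit read from the data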;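 also: cells stimulated with CCL20 at 14 nM final; plate controls were DMSO with CCL20 for no effect and DMSO without agonist for full effect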
HTR2A ag: mouse HTR2A agonism via beta-arrestin recruitment | P35363 | CHO-K1 mHTR2A beta-arrestin complementation, luminescence; percent of 30 µM serotonin response | activation, % at 7.6 µM | 0.66% of 360,000 active | AID 624169;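 active = activation above a run cutoff, the mean activation of all tested compounds plus 3 SD, cut at about 14% in these data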;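 also: 0% = plate median of compound wells and 100% = 30 µM serotonin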
Target sequence (P35363 whole entry, looked up): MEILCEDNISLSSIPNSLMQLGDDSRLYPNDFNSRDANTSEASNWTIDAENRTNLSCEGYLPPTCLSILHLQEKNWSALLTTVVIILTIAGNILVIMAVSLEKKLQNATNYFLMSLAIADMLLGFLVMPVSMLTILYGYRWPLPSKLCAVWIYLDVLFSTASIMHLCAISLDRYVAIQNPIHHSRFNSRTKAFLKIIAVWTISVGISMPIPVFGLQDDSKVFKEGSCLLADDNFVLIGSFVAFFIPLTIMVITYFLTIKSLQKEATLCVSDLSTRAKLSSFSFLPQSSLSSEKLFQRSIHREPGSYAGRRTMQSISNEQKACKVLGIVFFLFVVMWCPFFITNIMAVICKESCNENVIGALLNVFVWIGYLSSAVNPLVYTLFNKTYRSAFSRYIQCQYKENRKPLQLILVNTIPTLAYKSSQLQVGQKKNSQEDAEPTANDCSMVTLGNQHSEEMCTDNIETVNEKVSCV
APJ agonist: agonists of human APJ apelin receptor; 0.11% of 330,000 active; activation, % at 20 µM; CHO-K1 APJ PathHunter beta-arrestin, luminescence; 0% DMSO wells, 100% apelin;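 active = activation more than six SD over the plate average, tested at 20 µM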;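 also: 0% = DMSO alone and 100% = apelin-13 at 10 nM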
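Incubation: overnight seeding, 90 min compound at 25 °C, 1 h detection; test system: PathHunter CHO-K1 APJ (AGTRL-1) beta-arrestin reporter cells; amount: 1000 cells/well; doses: one dose, 20 µM compound, 1% DMSO; measured by: beta-gal luminescence; measure: agonist-driven arrestin binding to APJ; benchmarks: negative DMSO alone, positive Apelin-13 at 10 nM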
APJ antag: APJ receptor antagonism; 0.32% of 330,000 active; AID 2521; P35414; inhibition, % at 20 µM; CHO-K1 APJ beta-arrestin complementation, luminescence;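 active = inhibition above about 40% at 20 µM, limit read from the data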;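 also: cells challenged with 10 nM apelin-13 agonist together with compound; plate controls were apelin-13 plus DMSO wells for no effect and DMSO wells lacking apelin-13 for full effect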
EBI2 antag conf: confirmation of human EBI2 receptor antagonists; shares compounds with EBI2 block; EBI2 beta-arrestin luminescence, 7a,25-OHC antagonism; inhibition, % at 5 µM; 29% of 2,400 active;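 active = inhibition of at least 50%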
EBI2 ag: EBI2 agonism counter-screen; shares compounds with EBI2 block; EBI2-expressing cells, agonist mode, luminescence, 60 min; 0% vehicle, 100% 7α,25-dihydroxycholesterol control; activation, % at 5 µM; 2,400 tested, under 10 active; AID 652000;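 active = activation of at least 50%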
bGal counter: beta-galactosidase inhibition counter-screen | purified beta-galactosidase, luminescent Galacton Star, 15 min | shares compounds with EBI2 block | 1% of 2,400 active | inhibition, % at 5 µM;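 active = replicate-average signal at least 3 plate SD below neutral wells, shown as high inhibition, flagging enzyme-inhibiting false positives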;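 also: 0% = DMSO wells with enzyme and 100% = wells lacking enzyme; higher means stronger loss of beta-gal luminescence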
An asterisk follows results filed as active. In the library only some 2.1% were active in any assay of this set; here they are far more common.

Oc1cccc(-c2nc3c4c(ncn3n2)-c2ccccc2CC42CCCC2)c1 was read as CXCR6 inh -7.6, EBI2 block 46.7*, CCR6 antag -8.2, HTR2A ag 1.0, APJ agonist -0.4, APJ antag -18.7, EBI2 antag conf 30.7, EBI2 ag 2.1 and bGal counter 9.0.
`O=C(CNC(=O)c1ccc(S(=O)(=O)N2CCCC2)cc1)N/N=C/c1ccc(Cl)cc1` gave CXCR6 inh -8.5, EBI2 block 60.0*, CCR6 antag 0.6, HTR2A ag -2.0, APJ agonist -0.4, APJ antag -13.1, EBI2 antag conf 39.7, EBI2 ag 1.0 and bGal counter -0.6.
COc1ccc(S(=O)(=O)N2CCN(CC(O)COc3ccc(C#N)cc3)CC2)cc1OC (stereo unspecified) was read as CXCR6 inh -9.8, EBI2 block 13.4, CCR6 antag -6.2, HTR2A ag -0.1, APJ agonist -3.4 and APJ antag 3.9.
Cc1cc2oc(C(=O)N3CCN(CCc4ccccn4)CC3)c(C)c2cc1C was read as CXCR6 inh -7.0, EBI2 block 49.8*, CCR6 antag 3.4, HTR2A ag -6.4, APJ agonist 8.9, APJ antag 3.7, EBI2 antag conf 32.2, EBI2 ag 0.8 and bGal counter 1.8.
CCc1nc2ccc(C(=O)NCCOc3ccc(OC)cc3)cn2c1N(CC)Cc1cccc(Br)c1 was read as CXCR6 inh 17.0, EBI2 block 74.3*, HTR2A ag -2.2, EBI2 antag conf 47.8, EBI2 ag -0.4 and bGal counter 4.6.
`Nc1sc(-c2ccccc2)cc1C(=O)N1CCNCC1` gave EBI2 block 46.0*, HTR2A ag -7.1, EBI2 antag conf 32.6, EBI2 ag 0.4 and bGal counter 10.5.
`Cc1noc(C)c1CCC(=O)Nc1cc(Cl)ccc1C(=O)O` gave CXCR6 inh 2.9, EBI2 block -3.0 and HTR2A ag 1.3.
Screening Cc1cccc(C)c1Cn1c(C)c(C(=O)NCCC#N)sc1=O returned CXCR6 inh 2.3, EBI2 block -1.2 and HTR2A ag 1.0.
COc1ccc(OCc2nc(C#N)c(N3CCN(c4ccc(OC)cc4)CC3)o2)cc1 was read as CXCR6 inh 6.3, EBI2 block 43.6*, CCR6 antag 17.2, HTR2A ag 6.0, APJ agonist -2.9, APJ antag 14.0, EBI2 antag conf 42.6, EBI2 ag 0.1 and bGal counter -0.4.
`O=C(c1ccc(Cl)cc1)N1CCN(C(=O)C2CCCCC2)CC1` gave CXCR6 inh -4.2, EBI2 block 59.7*, CCR6 antag 3.3, HTR2A ag 2.6, APJ agonist 0.8, APJ antag 4.6, EBI2 antag conf 16.8, EBI2 ag 2.8 and bGal counter 3.0.
C[C@H]1CN([C@@H](C)CO)C(=O)CCCn2nncc2CO[C@H]1CN(C)S(=O)(=O)c1cccc(F)c1 was read as CXCR6 inh 0.3, EBI2 block -5.9 and HTR2A ag -0.3.
COc1ccc(C(=O)Nc2nc(C)cc(C)n2)cc1[N+](=O)[O-] was read as CXCR6 inh -9.7, EBI2 block -1.1, CCR6 antag 10.8, HTR2A ag 3.0, APJ agonist -4.2 and APJ antag -6.0.
`Cc1cccc(OCC(=O)N2CCN(C(=O)c3ccc([N+](=O)[O-])cc3)CC2)c1` gave CXCR6 inh -7.6, EBI2 block 46.6*, CCR6 antag 9.8, HTR2A ag -3.6, APJ agonist -1.6, APJ antag 11.0, EBI2 antag conf 23.2, EBI2 ag 0.4 and bGal counter 3.3.
Screening COCCNc1nc(NCCOc2ccccc2Cl)c2sc(-c3ccccc3)cc2n1 returned CXCR6 inh 16.2, EBI2 block 40.4*, HTR2A ag -12.2, EBI2 antag conf 23.2, EBI2 ag -2.2 and bGal counter -3.4.
`CCOC(=O)C1=C(O)/C(=C/c2ccccn2)SC1=Nc1ccc(Cl)cc1` gave CXCR6 inh 7.3, EBI2 block 88.2*, CCR6 antag 23.8, HTR2A ag 2.6, APJ agonist -1.3, APJ antag 20.4, EBI2 antag conf 85.7*, EBI2 ag 1.3 and bGal counter 7.8.
CCOc1ccc(S(=O)(=O)N2CCN(C(=O)c3cc4ccccc4o3)CC2)cc1 was read as CXCR6 inh 0.3, EBI2 block 85.9*, CCR6 antag 34.6, HTR2A ag -2.9, APJ agonist 0.0, APJ antag -5.3, EBI2 antag conf 56.5*, EBI2 ag 1.7 and bGal counter 9.4.
`O=C1Nc2ccccc2C1=Nc1cccc(Cl)c1` gave CXCR6 inh 6.2, EBI2 block 6.1, CCR6 antag 7.0, HTR2A ag 0.4, APJ agonist 0.1 and APJ antag 12.2.
`Cc1ccc(/C=C\c2nccc3c2[nH]c2ccccc23)cc1` gave CXCR6 inh -12.7, EBI2 block 74.0*, CCR6 antag -19.0, HTR2A ag -7.0, APJ agonist -3.0, APJ antag -7.3, EBI2 antag conf 46.5, EBI2 ag -1.1 and bGal counter -8.0.
CC(OC(=O)CCc1ccccc1)C(=O)Nc1ccc(Cl)cn1 (stereo unspecified) was read as CXCR6 inh 7.3, EBI2 block -5.9, CCR6 antag 8.6, HTR2A ag -8.6, APJ agonist -0.6 and APJ antag 20.5.
For CCc1ccc2oc(C(=O)N3CCN(c4ccc(OC)cc4)CC3)cc(=O)c2c1 the results were CXCR6 inh -0.3, EBI2 block 91.2*, CCR6 antag 10.8, HTR2A ag -2.5, APJ agonist -2.0, APJ antag 14.8, EBI2 antag conf 83.2*, EBI2 ag 2.8 and bGal counter 3.3.
For COc1ccc(C=NNC(=O)CCCCC(=O)NN=Cc2ccc(OC)cc2)cc1 the results were CXCR6 inh 11.2, EBI2 block 13.1, CCR6 antag 5.6 and HTR2A ag -1.0.
